Assay results taken from ChEMBL document CHEMBL1772954, “Antifungal, cytotoxic and SAR studies of a series of N-alkyl, N-aryl and N-alkylphenyl-1,4-pyrrolediones and related compounds” (Bioorg Med Chem, 2011).
≈ marks a conversion by molar mass, not a printed value.

How the values were obtained:
Aspergillus niger = experiment: Antifungal activity against Aspergillus niger ATCC 9029; format: functional
Outline: (§1)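 Broth microdilution per CLSI M38-A2 in RPMI-1640 with MOPS at pH 7.0. Inoculum 1-5 × 10^3 CFU/mL, with twofold compound dilutions spanning 250-0.24 µg/ml (final DMSO <1%). Plates incubated at 35 °C, moist and dark, and read when the control fungus had grown. MIC is total growth inhibition. MFC comes from subculturing clear wells in duplicate onto SDA.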

[1] = test system: Trichophyton mentagrophytes; experiment: Antifungal activity against Trichophyton mentagrophytes ATCC 9972; format: functional
Outline: (§2)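 Dermatophytes tested by CLSI M38-A2 microdilution in MOPS-buffered RPMI-1640 at pH 7.0. Inoculum 1-5 × 10^3 CFU/mL; compounds 250 to 0.24 µg/ml in twofold steps, final DMSO <1%. Incubated at 28 °C in a moist, dark chamber and read according to control growth. MIC is the lowest concentration with complete inhibition. MFC is the lowest concentration with no growth after duplicate subculture on SDA.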

Candida albicans = experiment: Antifungal activity against Candida albicans ATCC 10213; format: functional
Outline: (§3)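 CLSI M27-A3 broth microdilution in RPMI-1640 buffered to pH 7.0 with MOPS. Inoculum 1-5 × 10^3 CFU/mL. Compound twofold dilutions from 250 to 0.24 µg/ml, final DMSO <1%. Incubated at 35 °C in a moist, dark chamber and read at 48 h. MIC is the lowest concentration giving total growth inhibition. For MFC, 5 µL from clear wells was plated in duplicate on SDA; MFC is the lowest concentration with no growth.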

Aspergillus fumigatus = experiment: Antifungal activity against Aspergillus fumigatus ATCC 26934; format: functional; outline: as §1
Trichophyton rubrum = experiment: Antifungal activity against Trichophyton rubrum C 113 2000; format: functional; outline: as §2
Nannizzia gypsea = experiment: Antifungal activity against Microsporum gypseum C 115 2000; format: functional; outline: as §2
Aspergillus flavus = experiment: Antifungal activity against Aspergillus flavus ATCC 9170; format: functional; outline: as §1
[2] = Cytotoxicity against human erythrocytes assessed as hemolysis by spectrometric analysis; format: cell-based, Erythrocyte
Outline: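 Human heparinized red blood cells were washed in PBS at pH 7.0 and suspended at 4% in sterile 5% glucose. Compounds from DMSO stocks were diluted in 5% glucose to final concentrations of 250 to 0.24 µg/ml and incubated with the cells at 37 °C. Released hemoglobin was read at 540 nm. HC50 is the concentration giving 50% lysis relative to the drug-free value.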

MCF7 = experiment: Cytotoxicity against human MCF7 cells assessed as cell growth after 2 days by sulforhodamine B assay; format: functional; settings: MCF7, 48 h
Outline: (§4)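 NCI cell lines were run by the Monks method: cells were plated with compounds from DMSO stocks and incubated 2 days at 37 °C in 5% CO2, in duplicate. Cells were fixed with cold TCA, stained with 0.4% SRB, and the bound dye was solubilized in 10 mM tris-base and read at 515 nm. The zero-day control was subtracted, and GI50 was taken from the curves.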

SF-268 = experiment: Cytotoxicity against human SF268 cells assessed as cell growth after 2 days by sulforhodamine B assay; format: functional; settings: SF-268, 48 h; outline: as §4
Saccharomyces cerevisiae = experiment: Antifungal activity against Saccharomyces cerevisiae ATCC 9763; format: functional; outline: as §3
NCI-H460 = experiment: Cytotoxicity against human H460 cells assessed as cell growth after 2 days by sulforhodamine B assay; format: functional; settings: NCI-H460, 48 h; outline: as §4
Candida tropicalis = experiment: Antifungal activity against Candida tropicalis C 131 2000; format: functional; outline: as §3
Cryptococcus neoformans = experiment: Antifungal activity against Cryptococcus neoformans ATCC 32264; format: functional; outline: as §3

| Structure (SMILES) | MIC (Aspergillus niger) | MIC [1] | MIC (Candida albicans) | MIC (Aspergillus fumigatus) | MIC (Trichophyton rubrum) | MIC (Nannizzia gypsea) | MIC (Aspergillus flavus) | MIC (Saccharomyces cerevisiae) | MFC (Aspergillus niger) | MFC [1] | MFC (Candida albicans) | MFC (Aspergillus fumigatus) | MFC (Trichophyton rubrum) | MFC (Nannizzia gypsea) | MFC (Aspergillus flavus) | HC50 [2] | GI50 (MCF7) | GI50 (SF-268) | MFC (Saccharomyces cerevisiae) | GI50 (NCI-H460) | further results |
| --- | --- | --- | --- | --- | --- | --- | --- | --- | --- | --- | --- | --- | --- | --- | --- | --- | --- | --- | --- | --- | --- |
| COc1ccc(N2C(=O)C=CC2=O)c(OC)c1 | 15.6 µg/mL (≈ 67 µM) | 3.9 µg/mL (≈ 16.7 µM) | 15.6 µg/mL (≈ 67 µM) | 31.2 µg/mL (≈ 134 µM) | 3.9 µg/mL (≈ 16.7 µM) | 3.9 µg/mL (≈ 16.7 µM) | 62.5 µg/mL (≈ 268 µM) | 7.81 µg/mL (≈ 33.5 µM) | 62.5 µg/mL (≈ 268 µM) | 3.9 µg/mL (≈ 16.7 µM) | 15.6 µg/mL (≈ 67 µM) | 62.5 µg/mL (≈ 268 µM) | 7.81 µg/mL (≈ 33.5 µM) | 7.81 µg/mL (≈ 33.5 µM) | 125 µg/mL (≈ 536 µM) | > 250 µg/mL | > 10 µg/mL | > 10 µg/mL | 7.81 µg/mL (≈ 33.5 µM) | > 10 µg/mL | MFC (Candida tropicalis): 15.6 µg/mL (≈ 67 µM); MIC (Candida tropicalis): 15.6 µg/mL (≈ 67 µM); MFC (Cryptococcus neoformans): 7.81 µg/mL (≈ 33.5 µM); MIC (Cryptococcus neoformans): 7.81 µg/mL (≈ 33.5 µM) |
| O=C1C=CC(=O)N1c1ccc2c(c1)OCO2 | 62.5 µg/mL (≈ 288 µM) | 1.95 µg/mL (≈ 8.98 µM) | 31.2 µg/mL (≈ 144 µM) | 62.5 µg/mL (≈ 288 µM) | 1.95 µg/mL (≈ 8.98 µM) | 1.95 µg/mL (≈ 8.98 µM) | 62.5 µg/mL (≈ 288 µM) | 7.81 µg/mL (≈ 36 µM) | 125 µg/mL (≈ 576 µM) | 3.9 µg/mL (≈ 18 µM) | 62.5 µg/mL (≈ 288 µM) | 125 µg/mL (≈ 576 µM) | 3.9 µg/mL (≈ 18 µM) | 1.95 µg/mL (≈ 8.98 µM) | 125 µg/mL (≈ 576 µM) | > 250 µg/mL | > 10 µg/mL | > 10 µg/mL | 15.6 µg/mL (≈ 72 µM) | > 10 µg/mL | MFC (Candida tropicalis): 62.5 µg/mL (≈ 288 µM); MIC (Candida tropicalis): 31.2 µg/mL (≈ 144 µM); MFC (Cryptococcus neoformans): 15.6 µg/mL (≈ 72 µM); MIC (Cryptococcus neoformans): 7.81 µg/mL (≈ 36 µM) |
| CC1=CC(=O)N(c2ccccc2)C1=O | 125 µg/mL (≈ 668 µM) | 31.2 µg/mL (≈ 167 µM) | 62.5 µg/mL (≈ 334 µM) | 31.2 µg/mL (≈ 167 µM) | 7.81 µg/mL (≈ 41.7 µM) | 7.81 µg/mL (≈ 41.7 µM) | 62.5 µg/mL (≈ 334 µM) | 31.2 µg/mL (≈ 167 µM) | 250 µg/mL (≈ 1340 µM) | 62.5 µg/mL (≈ 334 µM) | 125 µg/mL (≈ 668 µM) | 62.5 µg/mL (≈ 334 µM) | 15.6 µg/mL (≈ 83.5 µM) | 15.6 µg/mL (≈ 83.5 µM) | 125 µg/mL (≈ 668 µM) | > 250 µg/mL | > 10 µg/mL | > 10 µg/mL | 125 µg/mL (≈ 668 µM) | > 10 µg/mL | MFC (Candida tropicalis): 125 µg/mL (≈ 668 µM); MIC (Candida tropicalis): 62.5 µg/mL (≈ 334 µM); MFC (Cryptococcus neoformans): 62.5 µg/mL (≈ 334 µM); MIC (Cryptococcus neoformans): 31.2 µg/mL (≈ 167 µM) |
| COc1ccc(N2C(=O)C=CC2=O)cc1 | 31.2 µg/mL (≈ 154 µM) | 3.9 µg/mL (≈ 19.2 µM) | 62.5 µg/mL (≈ 308 µM) | 62.5 µg/mL (≈ 308 µM) | 3.9 µg/mL (≈ 19.2 µM) | 3.9 µg/mL (≈ 19.2 µM) | 62.5 µg/mL (≈ 308 µM) | 31.2 µg/mL (≈ 154 µM) | 62.5 µg/mL (≈ 308 µM) | 7.81 µg/mL (≈ 38.4 µM) | 125 µg/mL (≈ 615 µM) | 125 µg/mL (≈ 615 µM) | 3.9 µg/mL (≈ 19.2 µM) | 7.81 µg/mL (≈ 38.4 µM) | 125 µg/mL (≈ 615 µM) | > 250 µg/mL | > 10 µg/mL | > 10 µg/mL | 62.5 µg/mL (≈ 308 µM) | > 10 µg/mL | MFC (Candida tropicalis): 125 µg/mL (≈ 615 µM); MIC (Candida tropicalis): 62.5 µg/mL (≈ 308 µM); MFC (Cryptococcus neoformans): 15.6 µg/mL (≈ 76.9 µM); MIC (Cryptococcus neoformans): 15.6 µg/mL (≈ 76.9 µM) |

More lines, main results first:

| MIC (Aspergillus niger) | MIC [1] | MIC (Candida albicans) | MIC (Aspergillus fumigatus) | MIC (Trichophyton rubrum) | MIC (Nannizzia gypsea) | MIC (Aspergillus flavus) | MIC (Saccharomyces cerevisiae) | Structure (SMILES) | MFC (Aspergillus niger) | MFC [1] | MFC (Candida albicans) | MFC (Aspergillus fumigatus) | MFC (Trichophyton rubrum) | MFC (Nannizzia gypsea) | MFC (Aspergillus flavus) | HC50 [2] | GI50 (MCF7) | GI50 (SF-268) | MFC (Saccharomyces cerevisiae) | GI50 (NCI-H460) | further results |
| --- | --- | --- | --- | --- | --- | --- | --- | --- | --- | --- | --- | --- | --- | --- | --- | --- | --- | --- | --- | --- | --- |
| 31.2 µg/mL (≈ 154 µM) | 1.95 µg/mL (≈ 9.6 µM) | 15.6 µg/mL (≈ 76.9 µM) | 31.2 µg/mL (≈ 154 µM) | 1.95 µg/mL (≈ 9.6 µM) | 3.9 µg/mL (≈ 19.2 µM) | 31.2 µg/mL (≈ 154 µM) | 3.9 µg/mL (≈ 19.2 µM) | COc1cccc(N2C(=O)C=CC2=O)c1 | 62.5 µg/mL (≈ 308 µM) | 3.9 µg/mL (≈ 19.2 µM) | 62.5 µg/mL (≈ 308 µM) | 62.5 µg/mL (≈ 308 µM) | 3.9 µg/mL (≈ 19.2 µM) | 7.81 µg/mL (≈ 38.4 µM) | 62.5 µg/mL (≈ 308 µM) | > 250 µg/mL | > 10 µg/mL | > 10 µg/mL | 7.81 µg/mL (≈ 38.4 µM) | > 10 µg/mL | MFC (Candida tropicalis): 62.5 µg/mL (≈ 308 µM); MIC (Candida tropicalis): 15.6 µg/mL (≈ 76.9 µM); MFC (Cryptococcus neoformans): 7.81 µg/mL (≈ 38.4 µM); MIC (Cryptococcus neoformans): 3.9 µg/mL (≈ 19.2 µM) |
| 15.6 µg/mL (≈ 83.5 µM) | 1.95 µg/mL (≈ 10.4 µM) | 15.6 µg/mL (≈ 83.5 µM) | 62.5 µg/mL (≈ 334 µM) | 1.95 µg/mL (≈ 10.4 µM) | 3.9 µg/mL (≈ 20.8 µM) | 62.5 µg/mL (≈ 334 µM) | 7.81 µg/mL (≈ 41.7 µM) | Cc1ccccc1N1C(=O)C=CC1=O | 62.5 µg/mL (≈ 334 µM) | 3.9 µg/mL (≈ 20.8 µM) | 15.6 µg/mL (≈ 83.5 µM) | 125 µg/mL (≈ 668 µM) | 3.9 µg/mL (≈ 20.8 µM) | 7.81 µg/mL (≈ 41.7 µM) | 62.5 µg/mL (≈ 334 µM) | > 250 µg/mL | > 10 µg/mL | > 10 µg/mL | 7.81 µg/mL (≈ 41.7 µM) | > 10 µg/mL | MFC (Candida tropicalis): 31.2 µg/mL (≈ 167 µM); MIC (Candida tropicalis): 15.6 µg/mL (≈ 83.5 µM); MFC (Cryptococcus neoformans): 7.81 µg/mL (≈ 41.7 µM); MIC (Cryptococcus neoformans): 7.81 µg/mL (≈ 41.7 µM) |
| 15.6 µg/mL (≈ 83.5 µM) | 1.95 µg/mL (≈ 10.4 µM) | 15.6 µg/mL (≈ 83.5 µM) | 31.2 µg/mL (≈ 167 µM) | 1.95 µg/mL (≈ 10.4 µM) | 1.95 µg/mL (≈ 10.4 µM) | 15.6 µg/mL (≈ 83.5 µM) | 3.9 µg/mL (≈ 20.8 µM) | Cc1ccc(N2C(=O)C=CC2=O)cc1 | 31.2 µg/mL (≈ 167 µM) | 7.81 µg/mL (≈ 41.7 µM) | 31.2 µg/mL (≈ 167 µM) | 62.5 µg/mL (≈ 334 µM) | 3.9 µg/mL (≈ 20.8 µM) | 3.9 µg/mL (≈ 20.8 µM) | 15.6 µg/mL (≈ 83.5 µM) | > 250 µg/mL | > 10 µg/mL | > 10 µg/mL | 7.81 µg/mL (≈ 41.7 µM) | > 10 µg/mL | MFC (Candida tropicalis): 31.2 µg/mL (≈ 167 µM); MIC (Candida tropicalis): 15.6 µg/mL (≈ 83.5 µM); MFC (Cryptococcus neoformans): 7.81 µg/mL (≈ 41.7 µM); MIC (Cryptococcus neoformans): 3.9 µg/mL (≈ 20.8 µM) |
